Laboratory results: PMC3164867 (Journal of medicinal chemistry, 2009)
Values belong to the compound of their own block, whether it stands above or below them.

What was measured:
Solubility = assay type: physicochemical; settings: preliminary evidence
[1] = test system: Molt-4 (T-cell lymphoma) or Raji tumors (B-cell lymphoma); assay type: in vivo, nude mice
Method in brief: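 Athymic Nu/Nu mice, 4–6 weeks old, bore sc Molt-4 or Raji (1 × 10^7 cells, right upper back) and A549 (1 × 10^6 cells, left upper back), studied at 10–15 mm. Under pentobarbital ip anesthesia, Cy5.5-conjugated test compound given iv by tail vein; serial NIRF imaging 5 min–120 h (10 nmol), 30 s exposures. Ex vivo organs and tumors at 24 h (0.25 or 1 nmol); ROI mean intensity minus heart background.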

activated α4β1 integrin = activated α4β1 integrin (Homo sapiens, UniProt P05556+P13612); assay type: cell-based; settings: for potency (in words): SAR summary, Molt-4 cell adhesion
activated α4β1 integrin, sequence (P13612 34-1032): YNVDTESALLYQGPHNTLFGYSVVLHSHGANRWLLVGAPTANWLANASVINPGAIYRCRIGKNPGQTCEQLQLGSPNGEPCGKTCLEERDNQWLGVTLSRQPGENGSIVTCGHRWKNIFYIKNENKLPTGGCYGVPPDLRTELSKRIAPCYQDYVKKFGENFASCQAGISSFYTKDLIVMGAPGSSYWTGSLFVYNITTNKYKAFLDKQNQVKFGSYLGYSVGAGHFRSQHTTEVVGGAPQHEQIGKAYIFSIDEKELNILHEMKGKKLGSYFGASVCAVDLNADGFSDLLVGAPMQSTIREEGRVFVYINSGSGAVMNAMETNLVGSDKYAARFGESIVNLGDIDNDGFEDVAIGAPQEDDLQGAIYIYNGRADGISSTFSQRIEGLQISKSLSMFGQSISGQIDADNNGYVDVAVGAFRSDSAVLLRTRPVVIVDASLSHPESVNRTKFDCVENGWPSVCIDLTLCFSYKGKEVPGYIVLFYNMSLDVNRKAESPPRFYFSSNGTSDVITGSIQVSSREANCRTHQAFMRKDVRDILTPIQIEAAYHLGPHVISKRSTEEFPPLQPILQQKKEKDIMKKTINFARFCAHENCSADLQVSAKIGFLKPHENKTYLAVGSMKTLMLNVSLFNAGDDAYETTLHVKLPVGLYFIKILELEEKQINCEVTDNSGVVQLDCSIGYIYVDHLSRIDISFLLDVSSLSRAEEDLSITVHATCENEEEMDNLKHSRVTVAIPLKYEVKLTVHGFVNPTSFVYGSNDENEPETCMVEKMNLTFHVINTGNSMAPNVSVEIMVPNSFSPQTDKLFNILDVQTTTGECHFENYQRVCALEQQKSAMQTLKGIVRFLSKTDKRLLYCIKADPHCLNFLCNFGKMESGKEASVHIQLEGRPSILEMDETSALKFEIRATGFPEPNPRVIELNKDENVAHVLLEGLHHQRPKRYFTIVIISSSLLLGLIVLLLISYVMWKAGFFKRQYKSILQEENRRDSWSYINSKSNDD
activated α4β1 integrin, sequence (P05556 21-798): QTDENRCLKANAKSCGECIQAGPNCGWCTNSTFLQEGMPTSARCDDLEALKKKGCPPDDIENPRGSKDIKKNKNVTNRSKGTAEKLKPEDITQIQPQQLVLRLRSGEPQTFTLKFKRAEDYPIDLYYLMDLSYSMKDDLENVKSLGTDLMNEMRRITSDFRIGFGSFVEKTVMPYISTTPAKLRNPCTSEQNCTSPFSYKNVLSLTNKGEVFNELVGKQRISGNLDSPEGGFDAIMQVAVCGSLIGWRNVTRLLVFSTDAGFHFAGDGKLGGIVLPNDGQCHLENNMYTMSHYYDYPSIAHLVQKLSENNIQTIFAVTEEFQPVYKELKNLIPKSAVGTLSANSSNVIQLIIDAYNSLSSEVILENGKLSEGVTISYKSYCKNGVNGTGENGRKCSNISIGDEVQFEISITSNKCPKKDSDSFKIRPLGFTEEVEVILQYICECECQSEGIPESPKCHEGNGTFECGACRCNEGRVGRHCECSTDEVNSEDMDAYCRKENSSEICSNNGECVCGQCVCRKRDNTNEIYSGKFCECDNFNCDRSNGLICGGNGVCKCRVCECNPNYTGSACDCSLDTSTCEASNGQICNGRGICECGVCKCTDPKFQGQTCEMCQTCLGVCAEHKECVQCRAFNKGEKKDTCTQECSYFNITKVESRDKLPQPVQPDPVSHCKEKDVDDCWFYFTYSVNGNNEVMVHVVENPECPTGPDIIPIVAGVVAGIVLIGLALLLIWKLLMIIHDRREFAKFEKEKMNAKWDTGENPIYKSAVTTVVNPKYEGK

[2] = iv tail vein, nude mice with Molt-4 or Raji and A549 xenografts, NIRF imaging

Compound: 2-(1E,3E,5E)-5-3-(R)-1-(1-(R)-2-(R)-2-[2-(4-(benzo[d]thiazol-2-ylamino)phenyl)\acetamido]-6-(E)-3-(pyridin-3-yl)acrylamido)hexanamido)-5-carboxypentanamido)cyclohexyl)-27-carbamoyl-1,9,13,21,25,33-hexaoxo-5,17-dioxa-2,8,14,20,26,32-hexa-azaheptatriacontan-37-yl)-1,1-dimethyl-6,8-disulfonato-1H-benzo[e]indol-2(3H)-ylid-ene)penta-1,3-dienyl)-3-ethyl-1,1-di-methyl-1H-benzo[e]indolium-6,8-disulfonate [Compound 6-Cy5.5]
solubility (in words) (Solubility): improved solubility | organ signal (in words) ([1]; ex vivo NIRF of organs): low liver, muscle, lung, and spleen signal | kidney:tumor ratio (in words) ([1]; ex vivo NIRF, preliminary, compared with 1-Cy5.5): improvement in the kidney:tumor ratio | tumor uptake first observed post injection [1, 2]: 5 min | tumor uptake persisted post injection [1, 2]: up to 120 h

potency relative to bisaryl urea 1 (fold less potent) (activated α4β1 integrin; compared with 1): 10 fold
Compound: NC(=O)C1(NC(=O)[C@H](CCCC(=O)O)NC(=O)[C@H](CCCCNC(=O)/C=C/c2cccnc2)NC(=O)Cc2ccc(Nc3nc4ccccc4[nH]3)cc2)CCCCC1 [Compound 2, reference compound]

IC50 (activated α4β1 integrin): 0.03 µM
Compound: NC(=O)C1(NC(=O)[C@@H](CCCC(=O)O)NC(=O)[C@@H](CCCCNC(=O)/C=C/c2cccnc2)NC(=O)c2cccc(Nc3nc4cc(Br)ccc4[nH]3)c2)CCCCC1 [Compound 3]

IC50 (activated α4β1 integrin): 0.49 µM | potency (in words) (activated α4β1 integrin): mid nM potency
Compound: Cc1ccc2[nH]c(Nc3ccc(C(=O)N[C@H](CCCCNC(=O)/C=C/c4cccnc4)C(=O)N[C@H](CCCC(=O)O)C(=O)NC4(C(N)=O)CCCCC4)cc3)nc2c1 [Compound 5]

potency (in words) (activated α4β1 integrin): equipotent to 1
Compound: NC(=O)C1(NC(=O)[C@@H](CCCC(=O)O)NC(=O)[C@@H](CCCCNC(=O)/C=C/c2cccnc2)NC(=O)Cc2ccc(Nc3nc4ccccc4s3)cc2)CCCCC1 [Compound 6, (R)-5-(R)-[2-{2-[4-(Benzothiazol-2-ylamino)-phenyl]acetylamino}-6-(E)-(3-pyridin-3-yl-acryloylamino)hexanoylamino]-5-(1-carbamoylcyclo-hexylcarbamoyl)pentanoic Acid]

potency (in words) (activated α4β1 integrin): low nM potency
Compound: Cc1cccc2oc(Nc3ccc(CC(=O)N[C@H](CCCCNC(=O)/C=C/c4cccnc4)C(=O)N[C@H](CCCC(=O)O)C(=O)NC4(C(N)=O)CCCCC4)cc3)nc12 [Compound 7]

potency (in words) (activated α4β1 integrin): complete loss of potency
Compound: Cc1cccc2oc(Nc3ccc(C(=O)N[C@H](CCCCNC(=O)/C=C/c4cccnc4)C(=O)N[C@H](CCCC(=O)O)C(=O)NC4(C(N)=O)CCCCC4)cc3)nc12 [Compound 9]

potency (in words) (activated α4β1 integrin): complete loss of potency
Compound: NC(=O)C1(NC(=O)[C@@H](CCCC(=O)O)NC(=O)[C@@H](CCCCNC(=O)/C=C/c2cccnc2)NC(=O)c2ccc(Nc3nc4ccccc4o3)cc2)CCCCC1 [Compound 10]

potency (in words) (activated α4β1 integrin): mid nM potency
Compound: NC(=O)C1(NC(=O)[C@@H](CCCC(=O)O)NC(=O)[C@@H](CCCCNC(=O)/C=C/c2cccnc2)NC(=O)c2ccc(Nc3nc4ccccc4s3)cc2)CCCCC1 [Compound 11]
